In assay [1] the test system is HeLa. Nature of the assay: Induction of cell cycle arrest in human HeLa cells assessed as G2/M phase cells at 60 nM after 24 hrs by flow cytometry. Format: functional. The procedure, abridged: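 Exponentially growing HeLa cells (5 × 10^5) were treated 24 h at 15–250 nM. Cells were fixed in ice-cold 70% ethanol, lysed with RNase A/0.1% Triton X-100 buffer and stained with propidium iodide. DNA content was measured by flow cytometry to score G2/M fraction. Mean ± SEM of three independent experiments.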
In general terms: In flow cytometry, cells or beads pass a laser one at a time.

Assay [2] concerns HeLa. Nature of the assay: Induction of apoptosis in human HeLa cells assessed as PARP cleavage at 50 to 100 nM after 24 to 48 hrs by Western blot analysis. It counts as functional, cell-based. The gist of the method:
(§1)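 HeLa cells were treated for 24 or 48 h, washed in ice-cold PBS and lysed on ice for 30 min; lysates were spun at 15000g, 4 °C. 20 μg protein per lane on SDS-PAGE (7.5–15%), then PVDF. Blocked overnight at 4 °C, primary antibodies 2 h at room temperature, peroxidase secondary 60 min, ECL detection. Blots were reprobed for β-actin as loading control.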
For orientation: A western blot detects proteins with antibodies after separation by electrophoresis.

Assay [3] concerns HT-29. Kind of assay: Anticancer activity against human HT-29 cells xenografted in BALB/c nude mouse assessed as tumor growth inhibition at 100 mg/kg, ip administered on days 0,2 and 4 relative to vehicle treated control. It counts as functional. As to conditions: HT-29, ip, route intraperitoneal, read-out: TGI. The gist of the method: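 HT-29 cells in log phase, suspended at 1 × 10^7 cells/mL in serum-free RPMI 1640, were inoculated (0.2 mL) into dorsal hypodermis of nude mice. At ~300 mm3, 18 mice were randomised to vehicle or two treatment groups (six per group). Dosing was 100 mg/kg ip in DMSO (0.01 mL/g) on days 0, 2 and 4. Caliper tumour volume V = LW²/2 and body weight were tracked versus vehicle.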
Background: A xenograft is tissue or cells of one species grown in another, often human tumour cells in immunodeficient mice.

The subject of the next assay is Jurkat. Kind of assay: Cytotoxicity against human Jurkat cells after 72 hrs by MTT assay. Format: functional, cell-based. The gist of the method:
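8 × 10^3 cells/well were preincubated 18 h at 37 °C, 5% CO2, then given graded concentrations for 72 h, with final DMSO not above 0.25%. Viability was read by MTT. […] Mean ± SE from at least three experiments.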

In assay [4] the test system is CCRF-CEM. Kind of assay: Cytotoxicity against human CEM cells after 72 hrs by MTT assay. Format: functional, cell-based. The procedure, abridged: (§2)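 Cells seeded at 8 × 10^3 per well and left 18 h at 37 °C, 5% CO2, then given fresh medium with compound at a range of concentrations for 72 h; DMSO at most 0.25% final. Viability read by MTT relative to 0.25% DMSO-treated cells. […] LoVoDoxo kept in Ham's F12 with 0.1 μg/mL doxorubicin; A549-T12 kept in DMEM with 12 nM paclitaxel.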

Assay [5] has as its system HeLa. Kind of assay: Induction of apoptosis in human HeLa cells assessed as caspase3 activation at 50 to 100 nM after 24 to 48 hrs by Western blot analysis. Format: functional, cell-based. The procedure, abridged:
as §1

Assay [6] has as its system CCRF-CEM. Nature of the assay: Resistance ratio of IC50 for human CEM/VBL100 cells to IC50 for human CEM cells. It counts as functional.
A further assay relates to MCF7. Nature of the assay: Cytotoxicity against human MCF7 cells after 72 hrs by MTT assay. It counts as functional, cell-based. As to conditions: MCF7, 72 h.
Assay [7] deals with HeLa. Nature of the assay: Induction of mitochondrial depolarization in human HeLa cells assessed as JC1 aggregate level after 48 hrs by JC1-based fluorescent staining (reference value: 99.2%). Format: functional. The gist of the method: (§3)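 Mitochondrial membrane potential in HeLa cells after 24 or 48 h incubation, measured with the JC-1 dye by flow cytometry. Aggregates read as red (590 nm) and monomers as 530 nm; output is the percentage of depolarized cells. Mean ± SEM of three independent experiments.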

Assay [8] can be described thus: Inhibition of bovine tubulin polymerisation after 20 mins by turbidimetric analysis. Set-up: species or system Bos taurus. The gist of the method:
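Bovine brain tubulin at 10 μM was preincubated with varying compound concentrations in glutamate buffer at 30 °C, cooled to 0 °C, and 0.4 mM GTP added. Samples were warmed to 30 °C and assembly followed by turbidity at 350 nm.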

Assay [9] is described as follows: Cytotoxicity against human CEM/VBL100 cells after 72 hrs by MTT assay. Format: functional, cell-based. As to conditions: CEM/VBL100, 72 h. The procedure, abridged: as §2
For a further assay, the system named is A549. Kind of assay: Resistance ratio of IC50 for human A549-T12 cells to IC50 for human A549 cells. Format: functional.
Assay [10] deals with HT-29. Kind of assay: Cytotoxicity against human HT-29 cells after 72 hrs by MTT assay. Format: functional, cell-based. As to conditions: HT-29, 72 h.
The test system of assay [11] is HeLa. Kind of assay: Cytotoxicity against human HeLa cells after 72 hrs by MTT assay. Format: functional, cell-based.
Assay [12] deals with HeLa. Nature of the assay: Induction of apoptosis in human HeLa cells assessed as caspase9 activation at 50 to 100 nM after 24 to 48 hrs by Western blot analysis. It counts as functional, cell-based. The gist of the method: as §1
Assay [13] concerns HeLa. Nature of the assay: Induction of apoptosis in human HeLa cells assessed as increase in annexin-V positive apoptotic cells at 50 to 100 nM by FITC conjugated annexin-V/PI staining-based flow cytometry. It counts as functional, cell-based. As to conditions: TDE = time-dependent effect. The procedure, abridged:
(§4)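 Flow cytometry of HeLa cells after 24 or 48 h exposure, double-stained with annexin-V-FITC and propidium iodide. Excitation at 488 nm, emission at 525 nm (FITC) and 585 nm (PI). Quadrants scored as live, early apoptotic, late apoptotic or necrotic cells.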

For assay [14], the system named is HeLa. Kind of assay: Induction of ROS production in human HeLa cells at 50 to 100 nM after 24 to 48 hrs by H2-DCFDA staining-based flow cytometry. Format: functional, cell-based. The procedure, abridged:
(§5)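 HeLa cells were exposed for 24 or 48 h, then stained with hydroethidine or H2-DCFDA for ROS and read by flow cytometry. DMSO ≤0.25%. Mean ± SEM of three independent experiments.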

The test system of assay [15] is HeLa. Kind of assay: Induction of apoptosis in human HeLa cells assessed as change in Bax protein expression at 50 to 100 nM after 24 to 48 hrs by Western blot analysis. Format: functional, cell-based. The gist of the method: as §1
For assay [16], the system named is HeLa. Kind of assay: Induction of apoptosis in human HeLa cells assessed as decrease in Bcl2 protein level at 50 to 100 nM after 48 hrs by Western blot analysis. It counts as functional, cell-based. The procedure, abridged: as §1
The subject of assay [17] is HeLa. Kind of assay: Induction of ROS production in human HeLa cells at 50 to 100 nM after 24 to 48 hrs by HE staining-based flow cytometry. Format: functional, cell-based. The gist of the method: as §5
The test system of assay [18] is HeLa. Nature of the assay: Induction of apoptosis in human HeLa cells assessed as late apoptotic cells at 100 nM after 48 hrs by FITC conjugated annexin-V/PI staining-based flow cytometry (reference value: 2.9%). It counts as functional.
In assay [19] the test system is HeLa. Kind of assay: Induction of necrosis in human HeLa cells assessed as necrotic cells at 100 nM after 48 hrs by FITC conjugated annexin-V/PI staining-based flow cytometry (reference value: 0.7%). It counts as functional. The procedure, abridged:
as §4

The test system of assay [20] is HeLa. Kind of assay: Induction of mitochondrial depolarization in human HeLa cells assessed as JC1 monomer level after 48 hrs by JC1-based fluorescent staining (reference value: 0.8%). Format: functional. The procedure, abridged: as §3
For another assay, the species on record is Bos taurus. Kind of assay: Displacement of [3H]colchicine from bovine tubulin at 5 uM by DEAE-cellulose filter method. The gist of the method:
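Inhibition of [3H]colchicine binding was measured in mixtures of 1 μM tubulin, 5 μM [3H]colchicine and 5 μM test compound. Results are percent inhibition of binding.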

Calls of active or inactive are those of the source. No cut-off for these calls is given here.

These results are taken from ChEMBL document CHEMBL1944515 (J Med Chem, 2012).

For the molecule `CCOc1ccc(-c2nnnn2-c2cc(OC)c(OC)c(OC)c2)cc1`, the Activity in the assay on HeLa [1] was greater than 80%; with HeLa [7] it was 0.09%; with HeLa [13], “tde”; with HeLa [18], 27.7%; in the assay on HeLa [19], 1.8%; with HeLa [20], 19.1%. Besides, the outcome in the assay on HeLa [2], with HeLa [5], in the assay with HeLa [12], in the assay on HeLa [14], in the assay with HeLa [16] and in the assay with HeLa [17] was Active. Moreover, the inhibition in vivo at 100 mg/kg in the assay with HT-29 [3] stood at 66%. Also, the concentration for half-maximal inhibition (IC50) (in general, the midpoint of a concentration-inhibition curve) was 0.16 nM in the assay with Jurkat; 3.1 nM with CCRF-CEM [4]; 2.3 nM in the assay on MCF7; 1100 nM in assay [8]; 0.7 nM in assay [9]; 2.8 nM in the assay on HT-29 [10]. For the same molecule, the IC50 in the assay with HeLa [11] was 1.9 nM. In addition, the “Ratio IC50” value in the assay with CCRF-CEM [6] was determined as 0.2; in the assay with A549, 1. Further, the outcome with HeLa [15] was inactive. Besides, in the assay listed under Bos taurus, the inhibition (in general, the percentage by which the read-out fell short of the control) came to 78%.
